For one compound, IC50 and solubility results are on record in ChEMBL document CHEMBL1154975, “Selective inducible microsomal prostaglandin E(2) synthase-1 (mPGES-1) inhibitors derived from an oxicam template” (Bioorg Med Chem Lett, 2010).

Data set [1] concerns the target T1, Prostaglandin E synthase (Homo sapiens, UniProt O14684).
T1 sequence (O14684 whole entry): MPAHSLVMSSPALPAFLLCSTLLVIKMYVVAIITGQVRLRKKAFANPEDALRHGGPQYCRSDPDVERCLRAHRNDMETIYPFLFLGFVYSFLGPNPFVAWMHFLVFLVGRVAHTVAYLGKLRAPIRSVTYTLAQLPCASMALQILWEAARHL
Put plainly: Inhibition of human mPGES1 in IL1-beta treated human FF cells assessed as blockade of PGH2 to PGE2 conversion after 50 mins by ELISA. Type of data set: cell-based. Put shortly:
(§1)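 Human fetal fibroblasts in DMEM/15% FBS at 37 °C, 5% CO2; after 20–24 h, stimulated 20–24 h with 1 ng/mL IL-1β, washed, compound 50 min in serum-free DMEM, then 10 µM arachidonic acid 10 min. PGE2 by ELISA. For PGF2α, SnCl2 added after compound for 10 min before arachidonic acid. IC50 from duplicate data.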

Data set [2] addresses T1, Prostaglandin E synthase. Put plainly: Inhibition of human mPGES1 assessed as PGE2 level after 41 sec by ELISA. Put shortly: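 Enzyme in 100 mM potassium phosphate pH 6.2 with 2.5 mM glutathione, compound added in DMSO. Reaction started with PGH2 (final 2 µM), stopped with 2.5 mM FeCl2, diluted 120-fold into ELISA buffer. PGE2 by ELISA against a standard curve. % control set between reference-inhibited and enzyme-only controls; IC50 by 4-parameter log fit of duplicate data.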
In general terms: ELISA stands for enzyme-linked immunosorbent assay.

For data set [3], the target named is T1, Prostaglandin E synthase. Put plainly: Inhibition of human mPGES1 in IL-1-beta-stimulated human RASF cells assessed as blockade of PGH2 to PGE2 conversion after 50 mins by ELISA. The format is cell-based. In outline: (§2)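 RA synovial fibroblasts cultured 3 days in DMEM/10% FBS, then 24 h with 1 ng/mL IL-1β in DMEM/1% FBS. Washed; compound (1% Me2SO final) 50 min, then 10 µM arachidonic acid 10 min at 37 °C. For PGF2α, 2 mg/mL SnCl2 added 40 min after compound. Prostanoids in conditioned media by ELISA.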

Data set [4] deals with T2, Thromboxane-A synthase (Homo sapiens, UniProt P24557).
T2 sequence (P24557 whole entry): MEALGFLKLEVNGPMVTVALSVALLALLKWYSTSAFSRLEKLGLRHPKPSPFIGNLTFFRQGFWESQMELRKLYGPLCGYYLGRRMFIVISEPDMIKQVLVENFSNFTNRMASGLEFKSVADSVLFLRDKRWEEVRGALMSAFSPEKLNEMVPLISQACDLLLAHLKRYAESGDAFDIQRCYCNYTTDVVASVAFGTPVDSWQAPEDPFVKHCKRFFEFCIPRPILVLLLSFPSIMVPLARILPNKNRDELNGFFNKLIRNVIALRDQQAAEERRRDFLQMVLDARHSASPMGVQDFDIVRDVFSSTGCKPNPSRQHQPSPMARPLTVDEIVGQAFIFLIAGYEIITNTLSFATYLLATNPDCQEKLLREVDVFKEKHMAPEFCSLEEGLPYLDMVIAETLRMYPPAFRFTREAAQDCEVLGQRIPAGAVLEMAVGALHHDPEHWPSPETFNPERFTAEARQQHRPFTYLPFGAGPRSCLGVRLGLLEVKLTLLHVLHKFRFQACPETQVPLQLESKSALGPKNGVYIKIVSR
Briefly: Inhibition of human thromboxane A synthase in IL-1-beta-stimulated human RASF cells assessed as TXB2 levels after 50 mins by ELISA. The format is cell-based.

For data set [5], the target named is Prostaglandin G/H synthase 1 (Homo sapiens, UniProt P23219). Put plainly: Inhibition of human recombinant COX1.
Chain of Prostaglandin G/H synthase 1 (P23219 whole entry): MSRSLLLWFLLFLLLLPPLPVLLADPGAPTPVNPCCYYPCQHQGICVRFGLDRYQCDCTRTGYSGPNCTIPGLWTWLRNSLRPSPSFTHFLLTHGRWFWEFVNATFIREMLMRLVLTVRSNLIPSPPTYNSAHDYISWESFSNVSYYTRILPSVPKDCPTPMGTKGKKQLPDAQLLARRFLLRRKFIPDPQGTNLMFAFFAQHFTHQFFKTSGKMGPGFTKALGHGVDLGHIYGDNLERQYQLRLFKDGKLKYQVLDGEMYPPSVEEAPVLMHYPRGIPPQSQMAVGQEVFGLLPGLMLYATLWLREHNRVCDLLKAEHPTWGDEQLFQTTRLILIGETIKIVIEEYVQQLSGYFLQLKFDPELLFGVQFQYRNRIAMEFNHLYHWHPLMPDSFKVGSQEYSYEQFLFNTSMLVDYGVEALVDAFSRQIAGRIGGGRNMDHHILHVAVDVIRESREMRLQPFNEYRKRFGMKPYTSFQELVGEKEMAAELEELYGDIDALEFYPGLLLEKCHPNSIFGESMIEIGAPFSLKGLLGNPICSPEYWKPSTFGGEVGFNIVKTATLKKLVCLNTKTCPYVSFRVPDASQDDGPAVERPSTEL
Data set [6] concerns the target T3, Prostacyclin synthase (Homo sapiens, UniProt Q16647).
T3 sequence (Q16647 whole entry): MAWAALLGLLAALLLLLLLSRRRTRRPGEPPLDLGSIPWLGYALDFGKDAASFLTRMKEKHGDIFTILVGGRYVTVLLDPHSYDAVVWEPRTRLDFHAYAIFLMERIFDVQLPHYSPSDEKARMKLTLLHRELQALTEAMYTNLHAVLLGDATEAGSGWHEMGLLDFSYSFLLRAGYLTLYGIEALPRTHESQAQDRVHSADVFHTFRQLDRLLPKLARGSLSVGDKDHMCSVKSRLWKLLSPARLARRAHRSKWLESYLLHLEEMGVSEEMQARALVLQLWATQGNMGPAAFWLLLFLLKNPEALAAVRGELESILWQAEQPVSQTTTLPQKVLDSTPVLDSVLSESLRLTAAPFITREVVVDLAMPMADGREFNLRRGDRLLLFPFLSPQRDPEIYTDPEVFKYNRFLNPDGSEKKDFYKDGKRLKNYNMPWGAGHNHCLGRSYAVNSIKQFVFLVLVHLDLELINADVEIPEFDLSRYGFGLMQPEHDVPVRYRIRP
Briefly: Inhibition of human prostacyclin synthase in IL-1-beta-stimulated human RASF cells assessed as PGF1alpha levels after 50 mins by ELISA. Type of data set: cell-based. Put shortly:
as §2

Data set [7] deals with T4, Prostaglandin G/H synthase 2 (Homo sapiens, UniProt P35354).
T4 sequence (P35354 whole entry): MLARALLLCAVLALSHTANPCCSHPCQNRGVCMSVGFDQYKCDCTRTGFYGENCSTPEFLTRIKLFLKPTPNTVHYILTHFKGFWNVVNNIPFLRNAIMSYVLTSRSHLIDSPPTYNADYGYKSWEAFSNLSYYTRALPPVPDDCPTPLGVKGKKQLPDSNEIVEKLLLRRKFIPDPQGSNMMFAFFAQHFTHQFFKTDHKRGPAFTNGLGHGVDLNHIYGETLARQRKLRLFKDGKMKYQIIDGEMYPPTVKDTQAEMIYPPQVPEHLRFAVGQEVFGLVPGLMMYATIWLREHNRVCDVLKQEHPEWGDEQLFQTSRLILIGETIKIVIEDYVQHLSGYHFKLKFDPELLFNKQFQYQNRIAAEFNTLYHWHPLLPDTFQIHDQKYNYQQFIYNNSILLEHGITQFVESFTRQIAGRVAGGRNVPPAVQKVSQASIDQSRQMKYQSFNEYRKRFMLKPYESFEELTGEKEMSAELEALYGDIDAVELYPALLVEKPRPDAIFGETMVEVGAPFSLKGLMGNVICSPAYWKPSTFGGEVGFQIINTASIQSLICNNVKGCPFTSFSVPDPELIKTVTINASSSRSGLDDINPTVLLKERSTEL
Briefly: Inhibition of human COX2 in IL1-beta treated human FF cells assessed as blockade of SnCl2-mediated PGH2 to PGF2alpha conversion after 50 mins by ELISA. The format is cell-based. In outline:
as §1

Data set [8] deals with T1, Prostaglandin E synthase. Put plainly: Inhibition of human mPGES1 in […] assessed as PGE2 level after 24 hrs by ELISA. The format is tissue-based, Blood. The conditions noted are these: in the assay text read “by ELISA” for “after 24 hrs by ELISA”. In outline: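 Heparinized healthy-donor human whole blood (100 µL/well) mixed with 10⁵ 1483 head-and-neck carcinoma cells, compound 15 min at 37 °C, then 30 µM arachidonic acid 10 min. Centrifuged 930 g 10 min; plasma PGE2 by ELISA.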

Data set [9] has as its target T4, Prostaglandin G/H synthase 2. Briefly: Inhibition of human recombinant COX2.
For data set [10] the target is unchanged. Briefly: Inhibition of human COX2 in IL-1-beta-stimulated human RASF cells assessed as PGF2alpha levels after 50 mins by ELISA. The format is cell-based. Put shortly: as §2
The nature of data set [11]: Aqueous solubility assessed as nitrogen content after 24 hrs. Type of data set: physicochemical. In outline: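 Test compound from 30 mM DMSO stock diluted into 50 mM sodium phosphate buffer at the indicated pH (final 2% DMSO). Shaken 24 h at room temperature (23–25 °C), vacuum filtered. Filtrate nitrogen measured by chemiluminescent nitrogen detection; concentration derived from nitrogen count in molecular formula, reported in µg/mL and µM.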

Molecules are shown by their SMILES. Where only a bound is given, the exact number is not on record here.

The IC50 is the concentration that inhibits the measured activity by half. The term solubility denotes how much of the substance goes into solution per volume.

Take `O=C(Nc1ccc(-c2ccc(Cl)c(Cl)c2)cc1)C1=C(O)c2ccccc2S(=O)(=O)N1`: the IC50 in data set [1] is 0.42 µM; in data set [2], 0.016 µM; in [3], 0.5 µM; in data set [4] it was more than 100 µM; in [5] it was 118 µM; in data set [6], more than 100 µM. Moreover, the IC50 in [7] was more than 100 µM; in data set [8] it was 5 µM; in data set [9], 263 µM; in [10], more than 100 µM. Also, in data set [11], the solubility at 24 h is less than 3 µM.
